# PTK2B oligo ant = blocks oligomerization of human Pyk2 in cells; Q14289; Q293 cells, Pyk2 FERM NanoBiT luminescence; stronger effect = lower value; z-score (the deposit names both 25 µM and 10 µM); 0.83% of 99,000 active; AID 1347419;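 active = Z-score of -3 or lower, scaled per plate to the spread of control and sample wells; inactive = z-score above -3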;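 also: negative z-score means lost luminescence so less FERM oligomerization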
# Target sequence (Q14289 whole entry, looked up): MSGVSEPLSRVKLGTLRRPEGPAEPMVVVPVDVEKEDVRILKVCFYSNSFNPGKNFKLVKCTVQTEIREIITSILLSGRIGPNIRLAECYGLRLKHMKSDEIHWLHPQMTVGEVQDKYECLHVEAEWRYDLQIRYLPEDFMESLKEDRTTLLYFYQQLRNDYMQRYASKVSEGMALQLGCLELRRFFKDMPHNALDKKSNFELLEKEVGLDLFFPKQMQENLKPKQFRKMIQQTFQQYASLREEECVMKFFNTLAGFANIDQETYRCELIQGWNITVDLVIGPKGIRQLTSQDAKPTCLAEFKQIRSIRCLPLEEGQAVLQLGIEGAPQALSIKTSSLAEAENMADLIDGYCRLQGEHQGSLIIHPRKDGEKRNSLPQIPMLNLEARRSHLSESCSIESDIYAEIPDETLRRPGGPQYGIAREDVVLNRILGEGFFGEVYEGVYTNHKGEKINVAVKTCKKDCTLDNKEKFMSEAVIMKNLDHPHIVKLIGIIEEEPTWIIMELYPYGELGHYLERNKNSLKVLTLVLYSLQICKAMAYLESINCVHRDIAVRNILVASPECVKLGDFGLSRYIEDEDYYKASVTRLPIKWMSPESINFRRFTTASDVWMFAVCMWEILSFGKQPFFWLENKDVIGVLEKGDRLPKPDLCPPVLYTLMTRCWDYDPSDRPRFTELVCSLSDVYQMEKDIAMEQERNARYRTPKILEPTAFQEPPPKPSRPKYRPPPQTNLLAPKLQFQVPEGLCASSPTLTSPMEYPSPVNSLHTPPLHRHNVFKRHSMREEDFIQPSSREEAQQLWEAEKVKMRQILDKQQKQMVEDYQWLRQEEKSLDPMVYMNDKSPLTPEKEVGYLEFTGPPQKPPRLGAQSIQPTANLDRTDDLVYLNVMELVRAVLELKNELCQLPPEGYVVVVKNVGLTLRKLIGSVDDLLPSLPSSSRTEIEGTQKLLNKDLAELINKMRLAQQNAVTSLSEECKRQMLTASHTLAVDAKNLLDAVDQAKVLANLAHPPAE
# PostGolgi yeast = growth inhibition of a yeast mutant, post-Golgi transport screen; post-Golgi transport phenotypic cell assay; inhibition, % at 10 µM; 0.9% of 98,000 active; AID 739;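 also: yeast cells grown in 1536-well plates; yeast grown about 18 h at 30C before absorbance read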
# Calb biofilm kill = kills Candida albicans biofilms; 0.14% of 85,000 active; inhibition, % at 6 µM; C. albicans biofilm + clotrimazole, Alamar Blue; AID 834;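 active = inhibition above 20%; inactive = inhibition below 20%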;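 also: preformed 24 hr biofilms exposed to compound for 48 hr; 0% = biofilm without compound and 100% = blank killed by clotrimazole plus chlorhexidine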
# tolC growth inh = blocks growth of E. coli BW25113 tolC mutant. growth inhibition, % at 10 µM (by protocol). 2.2% of 65,000 active. OD615;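 active = growth inhibition at or above a cutoff equal to the mean over every tested compound plus 3 SD, cut at about 60% in these data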;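 also: growth measured after 20 h incubation at 37 °C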
#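 Test system: tolC-deleted E. coli BW25113 | Medium: LB with kanamycin 50 µg/mL | Compound dosing: Single concentration, 10 µM final per compound | Schedule: 37 °C, 20 h exposure | Measured by: OD at 615 nm | Evaluation: Percent growth inhibition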
# PostGolgi ctrl = growth of the yeast control strain, post-Golgi counter-screen. efflux-deficient yeast background strain, growth absorbance A615, 16 h. inhibition, % at 10 µM. 5% of 98,000 active
# E coli WT exp = growth inhibitors of E. coli BW25113 wild type | 0.15% of 98,000 active | growth inhibition, % at 100 µM | OD600 absorbance | AID 710;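 active = growth inhibition above about 50% at one test dose, limit read from the data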;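 also: growth measured after 20 h incubation at 37 °C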
# The depositor's hits bear a star; . = no result shown. In the library only some 6.5% were active in any assay of this set; here they are far more common. Rule as the data show it, unless noted: active = inhibition above about 30%; inactive = the rest.
SMILES,PTK2B oligo ant,PostGolgi yeast,Calb biofilm kill,tolC growth inh,PostGolgi ctrl,E coli WT exp
O=C1NN=C(c2ccc(Cl)cc2)CC1c1cccc(Cl)c1 (stereo not drawn),-0.18,12,5,.,46*,6
COc1ccc(CCNC(=O)CCn2c(=O)oc3ccccc32)cc1,.,-3,21*,0,-10,10
Cc1cc(C)n2nc(SCC#N)nc2n1,.,4,.,-14,-2,-4
CCCCCCOC(=O)C(C#N)c1nc2ccccc2nc1N1CCN(C)CC1 (stereo not drawn),-1.3,7,8,100*,13,17
CCOC(=O)N1CCC(N2CCN(S(=O)(=O)c3ccc4ccccc4c3)CC2)CC1,0.22,-9,.,.,-6,-1
COC(=O)c1cccc(NC(=O)Cn2cnc3ccccc3c2=O)c1,0.15,-5,1,10,-7,-3
COc1cc(/C=C(/C(=O)c2cccs2)c2nc3ccccc3[nH]2)ccc1O,-0.85,2,5,.,6,-6
COC(=O)C(NNc1ccccc1)(NC(=O)c1cccc(F)c1)C(F)(F)F (stereo not drawn),1,-3,.,.,-7,-4
CCOc1ccc(NC(=O)CN2CCN(CC(=O)Nc3ccc(Cl)c(C(F)(F)F)c3)CC2)cc1,-0.53,-3,-2,.,35*,-1
COc1ccccc1NC(=O)CCC(=O)Nc1nnc(C(F)(F)F)s1,0.25,2,-3,-1,9,-1
Cc1ccc2cc(C)c(SCC#N)nc2c1,-0.57,31*,1,9,16,0
CC(/C=N/n1c(C2CCCCC2)n[nH]c1=S)=C\c1ccccc1,-2.6,4,.,.,44*,1
COc1ccc(C2=NOC(C(=O)Nc3ccc(C)cc3)C2)cc1OC (stereo not drawn),-0.41,7,6,7,2,0
CCCc1ccc(OCc2ccc(C(=O)N3CCN(c4ccccn4)CC3)o2)c(OC)c1,-0.52,7,-1,100*,71*,-14
Cc1ccc(C(O)P(=O)(OC2CCCCC2)OC2CCCCC2)cc1 (stereo not drawn),0.63,22,8,.,40*,2
Cn1c(=O)c(C(=O)c2ccccc2)nc2ccccc21,0.7,-3,2,0,-8,-1
Cc1c(Br)c([N+](=O)[O-])nn1C(C)C(=O)N1CCCc2ccccc21 (stereo not drawn),-2.1,-1,.,.,6,-1
O=C(OCn1ncc(Cl)c(Cl)c1=O)c1ccccc1Cl,0.85,79*,.,.,25,16
CCOC(=O)Cc1csc(SCc2nc3ccccc3c(=O)[nH]2)n1,0.33,4,0,-5,9,3
CCC(=C(c1ccc(OC)cc1)c1ccc(OC)cc1)c1cn(CC(O)CN2CCN(C)CC2)c2ccccc12 (stereo not drawn),.,28,-2,.,91*,1
O=S(=O)(N1CCOCC1)n1cnc2ccccc21,0.74,-5,0,.,-6,4
Cc1cccc(-c2c3c(=O)n(C)c(=O)n(C)c3c3nnc4ccccc4n23)c1,0.39,.,.,-11,.,.
CC(NS(=O)(=O)c1ccccc1)C(c1cccs1)N1CCN(C)CC1 (stereo not drawn),0.48,.,5,-13,.,.
Fc1ccccc1-c1nc(NCCCN2CCOCC2)c2ccccc2n1,.,.,5,5,.,.
CC(=O)C1=C(C)NC(SCc2cccc([N+](=O)[O-])c2)=C(C#N)C1c1ccco1 (stereo not drawn),-0.76,-5,.,.,8,-8
SMILES,PTK2B oligo ant,PostGolgi yeast,Calb biofilm kill,tolC growth inh,PostGolgi ctrl,E coli WT exp
Cn1nc(C(F)(F)F)c(C#N)c1N1CCN(c2ccc(F)cc2)CC1,-0.93,3,6,.,73*,-3
COc1c(C(=O)Nc2ccc(Cc3ccncc3)cc2)ccc2ccccc12,-1.5,.,.,.,.,.
CCOC(=O)Cn1nnc2c(sc3nc4c(c(-c5ccccc5)c32)CCC4)c1=O,-0.95,2,.,.,32*,-3
Cc1[nH]nc(-c2ccc(O)c(C)c2O)c1Oc1ccccc1,-3.4*,2,-4,.,38*,14
Cc1oc(-c2ccccc2)nc1CS(=O)CC(=O)N1CCc2ccccc2C1 (stereo not drawn),.,6,8,9,11,-6
CC(CCc1ccccc1)NC(=O)c1cccs1 (stereo not drawn),-0.1,4,.,.,16,1
Cc1ccc(C(=O)N(c2c(C)n(C)n(-c3ccccc3)c2=O)C(C)C)cc1,0.53,-1,2,.,11,2
CCN(CC)S(=O)(=O)c1cccc(C(=O)Nc2cccnc2)c1,-0.09,-1,6,-4,8,5
Cc1ccc(-c2nc3cnccn3c2Nc2ccc3c(c2)OCO3)cc1,.,5,5,.,10,0
COc1ccc(C(=O)OCCN2C(=O)c3ccccc3C2=O)cc1OC,.,.,.,-5,.,.
O=C1CC(Nc2ccc3ccccc3c2)C(=O)N1Cc1ccccc1 (stereo not drawn),-0.88,0,5,.,38*,-4
Cn1ccnc1SCC(=O)NC12CC3CC(CC(C3)C1)C2,0.16,2,-4,-3,3,1
CN1C(=O)Cc2cc(S(=O)(=O)N3CCOCC3)ccc21,0.5,2,8,-24,51*,3
CC1CCN(C(=O)/C(=C/c2ccccc2Cl)c2ccccc2)CC1,-3.9*,1,.,.,19,7
CCCn1c2ccccc2c2nc3ccccc3nc21,-1.1,8,-1,69*,40*,-10
NC(=O)c1ccsc1NC(=O)c1ccc(S(=O)(=O)N2CCCCC2)cc1,.,-4,12,32,51*,-8
CCOC(=O)c1nn(-c2ccccc2C)c2nc(-c3ccc(Cl)cc3)c(C#N)c(=O)n12,1.2,-12,.,.,15,-13
NC(=O)CN1CCOCCOCCN(CC(N)=O)CCOCCOCC1,-0.36,.,-3,.,.,.
COC(/C=C/Nc1ccc(C)cc1)=C(C#N)C#N,0.73,0,.,.,8,-3
Cn1cc(C(c2ccccn2)c2cn(C)c3ccccc23)c2ccccc21,-1.3,10,-1,.,53*,-15
CCOC(=O)C(C)Oc1ccc(=O)n(-c2ccccc2)n1 (stereo not drawn),2.1,-6,4,-9,7,-6
CCOC(=O)Cn1c(CN2CC(C)OC(C)C2)nc2c1c(=O)n(C)c(=O)n2C (stereo not drawn),.,9,13,4,2,-1
CC12CCC(C(=O)NCc3ccccc3)(OC1=O)C2(C)C (stereo not drawn),-0.35,-2,4,-13,6,3
COc1ccc(-c2[nH]c(-c3cccc(OC)c3)nc2SCC(=O)NCc2ccco2)cc1,.,-4,6,67*,8,-23
CC(C)Sc1nc(NCc2ccco2)c2c3c(sc2n1)COC(C)(C)C3,-2.2,-3,5,65*,20,3
CCCCOc1c(Br)cc(/C=N/O)cc1OCC,-1.6,.,11,.,.,.
Cc1cc(C)n(-c2nc(NCCC(C)C)c3c4c(sc3n2)COC(C)(C)C4)n1,-0.9,-5,-1,.,33*,-2
Cc1cc(C)c2ccc(C)[n+]([O-])c2c1O,1.4,0,0,4,-15,11
Cc1nn(-c2ccccc2)c2c1C(=O)N(c1ccccc1)C(=O)C(C)(C)C2,-0.35,4,6,.,35*,4
CCCC(c1nnnn1CS(=O)(=O)c1ccc(C)cc1)N1CCN(c2ccccc2)CC1 (stereo not drawn),-0.62,-8,6,6,31*,-16
